Assay results from PMC5087331 (Journal of Medicinal Chemistry, 2016).
Values belong to the compound of their own block, whether it stands above or below them.

Key:
[1] = system: clinical E. coli strain UTI89; test: Hemagglutination inhibition; assay type: cell-based, Escherichia coli
UTI89KAN (UPEC) [2] = test: Treatment of chronic urinary tract infection in mice; assay type: in vivo, C3H/HeN female mice; conditions: chronic UTI
Procedure, shortened: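 Female C3H/HeN mice were infected transurethrally with 1–2 × 10^8 UTI89KAN. Urine titers were taken on day 12, and mice with ≥10^5 were counted as chronic. At 2 weeks they received oral test compound (25 or 50 mg/kg) in 100 μL 10% cyclodextrin. Bladders were harvested at set times after dosing and plated on kanamycin LB. Geometric means; Mann–Whitney versus vehicle or 0 h.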

UTI89KAN (UPEC) [3] = test: Prophylactic treatment of acute urinary tract infection in mice; assay type: in vivo, C3H/HeN female mice; conditions: 25 mg/kg PO 30 min prior to UPEC infection, bacterial titers 6 h postinfection
Procedure, shortened: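 6–8-week female C3H/HeN mice were dosed orally with 25 mg/kg test compound in 10% cyclodextrin. After 30 min they were inoculated transurethrally under isoflurane with 1–2 × 10^7 UTI89KAN (grown 2 × 24 h static in LB, 37 °C; washed, in PBS). At 6 h, bladders were homogenised and plated on LB + 50 μg/mL kanamycin. Geometric means from ≥2 experiments; Mann–Whitney versus vehicle.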

[4] = target: FimH lectin domain (FimHL) (Escherichia coli, UniProt P08191); test: Differential scanning fluorimetry; assay type: binding; conditions: isothermal shift melting point assay
Sequence of FimH lectin domain (FimHL) (P08191 22-179): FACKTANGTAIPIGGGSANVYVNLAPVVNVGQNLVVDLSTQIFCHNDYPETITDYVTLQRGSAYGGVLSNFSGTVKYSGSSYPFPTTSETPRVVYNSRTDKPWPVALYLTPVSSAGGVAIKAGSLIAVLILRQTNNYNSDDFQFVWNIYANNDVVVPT
Procedure, shortened: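 FimH lectin domain (FimHL) at 10 μM, heated with or without 100 μM mannoside. Melting temperature measured by differential scanning fluorimetry. Value is the shift in melting temperature relative to protein without mannoside.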

[5] = 25 mg/kg oral, 12 h post treatment

Structure (SMILES): CNC(=O)c1cccc(-c2ccc([C@H](O)[C@H]3O[C@H](CO)[C@@H](O)[C@H](O)[C@@H]3O)cc2)c1 [6S, 4′-[(α-D-Mannopyranosyl)-(S)-hydroxymethyl]-N-methyl-[1,1′biphenyl]-3-carboxamide]
- fold less potency in the HA assay than 5 ([1]; comparator 5): 25 fold

Structure (SMILES): CNC(=O)c1cccc(-c2ccc([C@@H](O)[C@H]3O[C@H](CO)[C@@H](O)[C@H](O)[C@@H]3O)c(C)c2)c1 [21R, 4′-[(α-D-Mannopyranosyl)-(R)-hydroxymethyl]-N,3′-dimethyl-[1,1′biphenyl]-3-carboxamide]
- bladder burdens relative to untreated mice (UTI89KAN (UPEC) [2]; [5]): three logs lower
- change in bladder burdens compared to vehicle (UTI89KAN (UPEC) [2]; [5]): dramatic and significant decrease in CFUs

Structure (SMILES): CNC(=O)c1cccc(-c2ccc(O[C@H]3O[C@H](COC(C)=O)[C@@H](OC(C)=O)[C@H](OC(C)=O)[C@@H]3OC(C)=O)c(C)c2)c1 [23a, 4′-(2,3,4,6-Tetra-O-acetyl-α-D-mannopyranosyloxy)-N,3′-dimethyl-[1,1′biphenyl]-3-carboxamide]
- efficacy compared to 23 as prophylaxis therapy (UTI89KAN (UPEC) [3]): improved efficacy compared to 23
- change in bladder burdens compared to vehicle (UTI89KAN (UPEC) [2]; [5]): similar, but statistically significant, decrease in bladder burdens

Structure (SMILES): CNC(=O)c1cccc(-c2ccc(O[C@H]3O[C@H](COP(=O)(O)O)[C@@H](O)[C@H](O)[C@@H]3O)c(C)c2)c1 [23b, 4′-(6-Dihydrogen Phosphate-α-D-mannopyranosyloxy)-N,3′-dimethyl-[1,1′biphenyl]-3-carboxamide]
- efficacy compared to 23 as prophylaxis therapy (UTI89KAN (UPEC) [3]): improved efficacy compared to 23

Structure (SMILES): CNC(=O)c1cccc(-c2ccc(O[C@H]3O[C@H](COC(=O)CN(C)C)[C@@H](O)[C@H](O)[C@@H]3O)c(C)c2)c1 [23c, 4′-[6-O-(N,N-Dimethylaminoacetyl)-α-D-mannopyranosyloxy]-N,3′-dimethyl-[1,1′biphenyl]-3-carboxamide]
- efficacy compared to 23 as prophylaxis therapy (UTI89KAN (UPEC) [3]): did not show enhanced efficacy

- binding affinity to FimH relative to 1 [4]: equivalent binding affinity to FimH
Structure (SMILES): COC(=O)c1cccc(-c2ccc(N[C@H]3O[C@H](CO)[C@@H](O)[C@H](O)[C@@H]3O)cc2)c1 [compound 2, 4′-(α-D-Mannopyranosylamino)-[1,1′biphenyl]-3-carboxylic Acid Methyl Ester]

- binding affinity to FimH relative to 1 [4]: equivalent binding affinity to FimH
Structure (SMILES): COC(=O)c1cccc(-c2ccc(S[C@H]3O[C@H](CO)[C@@H](O)[C@H](O)[C@@H]3O)cc2)c1 [compound 3, 4′-(α-D-Mannopyranosylthio)-[1,1′biphenyl]-3-carboxylic Acid Methyl Ester]

Structure (SMILES): CNC(=O)c1cccc(-c2ccc(C[C@H]3O[C@H](CO)[C@@H](O)[C@H](O)[C@@H]3O)c(C)c2)c1 [compound 22, 4′-[(α-D-Mannopyranosyl)methyl]-N,3′-dimethyl-[1,1′biphenyl]-3-carboxamide]
- fold decrease in activity relative to 23 ([1]; comparator 23): 30 fold

Structure (SMILES): CNC(=O)c1cc(C(=O)NC)cc(-c2ccc(O[C@H]3O[C@H](CO)[C@@H](O)[C@H](O)[C@@H]3O)c(C)c2)c1 [compound 24]
- fold more potent than 23 in HA assay ([1]; comparator 23): 4 fold
- change in bladder burdens compared to vehicle (UTI89KAN (UPEC) [2]; [5]): noticeable, but not significant, decrease in bladder burdens
- bladder burden at 6 h (UTI89KAN (UPEC) [2]; 50 mg/kg oral): 10^4 CFUs
- bladder burden at 12 hours (geometric mean) (UTI89KAN (UPEC) [2]; 50 mg/kg oral): 10^5
- bladder burden 2 h postdosing (UTI89KAN (UPEC) [2]; 50 mg/kg oral, from 10^7 CFUs at 0 h): approximately 10^5 CFUs
